Assays:
[1] = target: T1, Beta-galactoside alpha-2,6-sialyltransferase 1 (Homo sapiens) (UniProt P15907); test: Inhibition of recombinant human ST6Gal I at 10 uM incubated for 1 hrs in the presence of CMP-Neu5Ac as donor and LacNAc as acceptor by luminescence based CMP-Glo assay relative to control
T1 sequence (whole entry): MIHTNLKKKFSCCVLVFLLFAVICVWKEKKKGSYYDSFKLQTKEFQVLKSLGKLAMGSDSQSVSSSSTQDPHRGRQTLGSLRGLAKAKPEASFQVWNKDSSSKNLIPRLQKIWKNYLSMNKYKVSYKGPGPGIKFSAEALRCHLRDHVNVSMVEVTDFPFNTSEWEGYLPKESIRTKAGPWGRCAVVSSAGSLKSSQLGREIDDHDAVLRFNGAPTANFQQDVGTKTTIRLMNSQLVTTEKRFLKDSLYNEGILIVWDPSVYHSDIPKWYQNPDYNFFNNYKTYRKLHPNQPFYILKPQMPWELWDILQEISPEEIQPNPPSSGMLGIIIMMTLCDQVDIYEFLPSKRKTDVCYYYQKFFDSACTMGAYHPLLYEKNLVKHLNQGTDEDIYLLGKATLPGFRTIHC
How it was run: (§1)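 Human enzyme reaction with 1 mM acceptor and 100 μM CMP-Neu5Ac donor. Test agent at 10 or 100 μM, incubated for a single hour. CMP formed as by-product was converted in a luciferase reaction, and luminescence, linear with CMP concentration, was read. Percent inhibition was calculated against control.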

[2] = target: T1, Beta-galactoside alpha-2,6-sialyltransferase 1 (Homo sapiens); test: Ratio of Km for Substrate activity at recombinant human ST6Gal I to Ki for inhibition of recombinant human ST6Gal I at 10 uM incubated for 1 hrs in the presence of CMP-Neu5Ac as donor and LacNAc as acceptor
How it was run: (§2)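 For hST6Gal I, the Km for CMP-Neu5Ac was determined with acceptor held at 1 mM. Ki was determined only for agents exceeding 50% inhibition at 10 μM in the screen (1 mM acceptor, 100 μM donor). Read-out was luciferase-coupled luminescence of released CMP after a single-hour incubation.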

[3] = target: T2, CMP-N-acetylneuraminate-beta-galactosamide-alpha-2,3-sialyltransferase 1 (Homo sapiens) (UniProt Q11201); test: Inhibition of recombinant human ST3Gal I at 100 uM incubated for 1 hrs in the presence of CMP-Neu5Ac as donor and Gal-beta1,3-GalNAc as acceptor by luminescence based CMP-Glo assay relative to control; how it was run: as §1
T2 sequence (whole entry): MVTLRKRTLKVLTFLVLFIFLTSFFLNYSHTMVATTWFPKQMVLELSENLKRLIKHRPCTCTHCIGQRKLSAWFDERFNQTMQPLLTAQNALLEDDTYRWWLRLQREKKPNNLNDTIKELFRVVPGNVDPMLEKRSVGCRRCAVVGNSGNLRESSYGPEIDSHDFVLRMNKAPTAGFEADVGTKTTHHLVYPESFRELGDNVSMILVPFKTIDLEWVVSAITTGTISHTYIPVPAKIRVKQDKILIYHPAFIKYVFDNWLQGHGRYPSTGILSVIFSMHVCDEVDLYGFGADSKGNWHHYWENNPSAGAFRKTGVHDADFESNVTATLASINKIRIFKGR

[4] = target: T1, Beta-galactoside alpha-2,6-sialyltransferase 1 (Homo sapiens); test: Inhibition of recombinant human ST6Gal I at 100 uM incubated for 1 hrs in the presence of CMP-Neu5Ac as donor and LacNAc as acceptor by luminescence based CMP-Glo assay relative to control; how it was run: as §1
[5] = target: T3, Beta-galactoside alpha-2,6-sialyltransferase 1 (Homo sapiens, UniProt P15907); test: Inhibition of recombinant human ST6Gal I incubated for 1 hrs in the presence of CMP-Neu5Ac as donor and LacNAc as acceptor by luminescence based CMP-Glo assay; how it was run: as §2
T3 sequence (P15907 whole entry): T1 sequence (whole entry)

Row | inhibition [1] | inhibition [3] | Structure (SMILES) | further results
1 | 23% | – | O=c1ccn([C@@H]2O[C@H](COCc3cn(C(c4cccc(C(F)(F)F)c4)P(=O)(O)O)nn3)[C@@H](O)[C@H]2O)c(=O)[nH]1 (single isomer, unassigned; form 1) | –
2 | 26% | 2% | O=c1ccn([C@@H]2O[C@H](COCc3cn(C(c4cccc(Oc5ccccc5)c4)P(=O)(O)O)nn3)[C@@H](O)[C@H]2O)c(=O)[nH]1 (stereo in doubt; 13a-(l)) [listing 1 of 2 here] | Ratio [2]: 0.7
3 | 25% | – | O=c1ccn([C@@H]2O[C@H](COCc3cn(C(c4csc5ccccc45)P(=O)(O)O)nn3)[C@@H](O)[C@H]2O)c(=O)[nH]1 (stereo in doubt; 13g-(s)) | –
4 | 21% | – | O=c1ccn([C@@H]2O[C@H](COCc3cn(C(c4csc5ccccc45)P(=O)(O)O)nn3)[C@@H](O)[C@H]2O)c(=O)[nH]1 (stereo in doubt; 13g-(l)) | –
5 | 57% | 43% | O=c1ccn([C@@H]2O[C@H](COCc3cn(C(c4ccc(F)c(Oc5ccccc5)c4)P(=O)(O)O)nn3)[C@@H](O)[C@H]2O)c(=O)[nH]1 (stereo in doubt; 13c-(s)) [listing 1 of 2 here] | Ratio [2]: 6
6 | – | 43% | O=c1ccn([C@@H]2O[C@H](Cn3cc(C(O)c4cccc(Oc5ccccc5)c4)nn3)[C@@H](O)[C@H]2O)c(=O)[nH]1 (some centres undefined) | inhibition [4]: 84%
7 | 10% | – | O=c1ccn([C@@H]2O[C@H](COCc3cn(C(c4cccc(OC5CCCC5)c4)P(=O)(O)O)nn3)[C@@H](O)[C@H]2O)c(=O)[nH]1 (stereo in doubt; 13b-(l)) | –
8 | 41% | – | O=c1ccn([C@@H]2O[C@H](COCc3cn(C(c4cccc(OC5CCCC5)c4)P(=O)(O)O)nn3)[C@@H](O)[C@H]2O)c(=O)[nH]1 (single isomer, unassigned) | –
9 | – | – | O=c1ccn([C@@H]2O[C@H](COCc3cn(C(c4cccc(Oc5ccccc5)c4)P(=O)(O)O)nn3)[C@@H](O)[C@H]2O)c(=O)[nH]1 (stereo in doubt; 13a-(l)) [listing 2 of 2 here] | Ki [5]: 50 µM
10 | – | – | O=c1ccn([C@@H]2O[C@H](COCc3cn(C(c4cccc(OC(F)(F)C(F)F)c4)P(=O)(O)O)nn3)[C@@H](O)[C@H]2O)c(=O)[nH]1 (stereo in doubt; 13f-(l)) [listing 1 of 2 here] | Ki [5]: 3.4 µM
11 | 39% | – | O=c1ccn([C@@H]2O[C@H](COCc3cn(C(c4cccc(C(F)(F)F)c4)P(=O)(O)O)nn3)[C@@H](O)[C@H]2O)c(=O)[nH]1 (single isomer, unassigned; form 2) | –
12 | – | – | O=c1ccn([C@@H]2O[C@H](COCc3cn(C(c4cccc(OC(F)(F)C(F)F)c4)P(=O)(O)O)nn3)[C@@H](O)[C@H]2O)c(=O)[nH]1 (single isomer, unassigned) [listing 1 of 2 here] | Ki [5]: 6.7 µM
13 | 65% | 49% | O=c1ccn([C@@H]2O[C@H](COCc3cn(C(c4cccc(OC(F)(F)C(F)F)c4)P(=O)(O)O)nn3)[C@@H](O)[C@H]2O)c(=O)[nH]1 (single isomer, unassigned) [listing 2 of 2 here] | Ratio [2]: 5.6
14 | – | – | O=c1ccn([C@@H]2O[C@H](COCc3cn(C(c4ccc(F)c(Oc5ccccc5)c4)P(=O)(O)O)nn3)[C@@H](O)[C@H]2O)c(=O)[nH]1 (stereo in doubt; 13c-(l)) [listing 1 of 2 here] | Ki [5]: 34 µM
15 | – | – | O=c1ccn([C@@H]2O[C@H](COCc3cn(C(c4cccc(Oc5ccccc5)c4)P(=O)(O)O)nn3)[C@@H](O)[C@H]2O)c(=O)[nH]1 (stereo in doubt; 13a-(s)) [listing 1 of 2 here] | Ki [5]: 40 µM
16 | – | – | O=c1ccn([C@@H]2O[C@H](COCc3cn(C(c4ccc(F)c(Oc5ccccc5)c4)P(=O)(O)O)nn3)[C@@H](O)[C@H]2O)c(=O)[nH]1 (stereo in doubt; 13c-(s)) [listing 2 of 2 here] | Ki [5]: 6 µM
17 | 59% | 9% | O=c1ccn([C@@H]2O[C@H](COCc3cn(C(c4ccc(F)c(Oc5ccccc5)c4)P(=O)(O)O)nn3)[C@@H](O)[C@H]2O)c(=O)[nH]1 (stereo in doubt; 13c-(l)) [listing 2 of 2 here] | Ratio [2]: 1.1
18 | 44% | – | O=c1ccn([C@@H]2O[C@H](COCc3cn(C(c4ccc(F)cc4)P(=O)(O)O)nn3)[C@@H](O)[C@H]2O)c(=O)[nH]1 (single isomer, unassigned) | –
19 | 45% | – | O=c1ccn([C@@H]2O[C@H](COCc3cn(C(c4ccc(F)cc4)P(=O)(O)O)nn3)[C@@H](O)[C@H]2O)c(=O)[nH]1 (stereo in doubt; 13d-(l)) | –
20 | 78% | 39% | O=c1ccn([C@@H]2O[C@H](COCc3cn(C(c4cccc(OC(F)(F)C(F)F)c4)P(=O)(O)O)nn3)[C@@H](O)[C@H]2O)c(=O)[nH]1 (stereo in doubt; 13f-(l)) [listing 2 of 2 here] | Ratio [2]: 11
21 | 62% | 28% | O=c1ccn([C@@H]2O[C@H](COCc3cn(C(c4cccc(Oc5ccccc5)c4)P(=O)(O)O)nn3)[C@@H](O)[C@H]2O)c(=O)[nH]1 (stereo in doubt; 13a-(s)) [listing 2 of 2 here] | Ratio [2]: 1

— ChEMBL document CHEMBL5107938, “Synthesis and biological evaluation of selective phosphonate-bearing 1,2,3-triazole-linked sialyltransferase inhibitors” (RSC Med Chem, 2021)
